Data reported in PubChem BioAssay AID493237 (Broad Institute, 2011).
“And” between values parts separate entries of the source, which are not always exact repeats. Equal entries are not always repeated. The source made the active and inactive calls.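 Rule for the calls: active = fitted curve reaching 40% activation at a concentration no higher than the top valid dose tested; inconclusive = flat curve between 30 and 70% activation, or poor fit; inactive = the rest, including opposite-direction effects.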

Assays:
[1] = system: U2OS HRE-luciferase reporter, iron condition, luminescence; experiment: HRE-luciferase activation in iron medium, dose response, mechanism study for HIF pathway activator project, cell-based, U2OS, luminescence, dry powder, set 2 (AID 493237)
Outline: (§1)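 System: human U2OS osteosarcoma cells with stable 3×HRE-driven luciferase reporter. Quantity: 6,000 cells/well. Also added: ferric nitrate at 50 µM final, added before compound. Incubation: 24 h pre-dosing growth, 24 h compound exposure, 37 °C. Measured by: Steady-Glo luminescence.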

[2] = as above; conditions: U2OS HRE-luciferase reporter, iron condition, luminescence; at 38 µM (top of the series)
Outline: as §1

| SMILES | AC40 [1] | activation [2] |
| --- | --- | --- |
| c1ccc(-c2nnc(-c3ccccn3)nc2NCc2cccnc2)cc1 | 25.9 µM | – |
| O=C(Nc1cnc2ccccc2c1)c1cc(-c2ccccc2)on1 | – | 14% (inactive) |
| Oc1ccc(CNC2Cc3ccccc3C2)c2cccnc12 | – | -38.8% (inactive) |
| O=C(NCCN1CCOCC1)c1cc(-c2ccccc2)on1 | 9.15 µM | – |
| O=C(NCC1CC1)c1cc(-c2ccccc2)on1 | 3.19 µM | – |
| O=C(Nc1ncc2ccccc2n1)c1cc(-c2ccccc2)on1 | > 38 µM (inactive) | – |
| CC(Nc1nc(-c2ccccn2)nnc1-c1ccccc1)c1ccccc1 (configuration not stated) | 10.3 µM | – |
| Oc1ccc(CN2CCC(Cc3ccccc3)CC2)c2cccnc12 | – | -17.9% (inactive) |
| c1ccc(-c2nnc(-c3ccccn3)nc2NCc2ccccn2)cc1 | 15.9 µM | – |
| Cn1c(NC(=O)c2cc(-c3ccccc3)on2)nc2ccccc21 | – | 7.37% (inactive) |
| O=C(NC1CCc2ccccc2C1)c1cc(-c2ccccc2)on1 (configuration not stated) | – | -15.1% (inactive) |
| CCCCNC(=O)c1cc(-c2ccccc2)on1 | 3.76 µM | – |
| c1ccc(-c2ccc(CNc3nc(-c4ccccn4)nnc3-c3ccccc3)cc2)cc1 | 9.52 µM | – |
| c1ccc(-c2nnc(-c3ccccn3)nc2NCC2CC2)cc1 | 24 µM | – |
| Cc1ccccc1CNC(=O)c1cc(-c2ccccc2)on1 | – | 15.4% (inactive) |
| CC(C)(C)CCNc1nc(-c2ccccn2)nnc1-c1ccccc1 | 10.2 µM and 8.22 µM | – |
| O=C(Nc1ccc2ccccc2n1)c1cc(-c2ccccc2)on1 | – | -19.3% (inactive) |
| Clc1cccc(CNc2nc(-c3ccccn3)nnc2-c2ccccc2)c1 | 11.6 µM | – |
| c1ccc(-c2nnc(-c3ccccn3)nc2NCC2CCCCC2)cc1 | 9.8 µM | – |
| c1ccc(-c2cccc(CNc3nc(-c4ccccn4)nnc3-c3ccccc3)c2)cc1 | 10.1 µM | – |
| O=C(c1cc(-c2ccccc2)on1)N1CCc2cccnc21 | – | -8.92% (inactive) |
| Cn1c(-c2ccccc2)cnc1NC(=O)c1cc(-c2ccccc2)on1 | – | 6.19% (inactive) |

| SMILES | AC40 [1] | activation [2] |
| --- | --- | --- |
| COc1cccc(CNc2nc(-c3ccccn3)nnc2-c2ccccc2)c1 | 10.7 µM | – |
| O=C(c1cc(-c2ccccc2)on1)N1CCN(c2ccncc2)CC1 | – | -11.7% (inactive) |
| OCC1CCN(c2nc(-c3ccccn3)nnc2-c2ccccc2)CC1 | – | 37.3% (inactive) |
| Cc1ccc(Nc2nc(-c3ccccn3)nnc2-c2ccccc2)cn1 | 24.3 µM | – |
| c1ccc(CCNc2nc(-c3ccccn3)nnc2-c2ccccc2)cc1 | 10.6 µM | – |
| CN(C)CCNC(=O)c1cc(-c2ccccc2)on1 | – | 19.3% (inactive) |
| O=C(NCCCO)c1cc(-c2ccccc2)on1 | 5.66 µM | – |
| c1ccc(-c2csc(Nc3nc(-c4ccccn4)nnc3-c3ccccc3)n2)cc1 | > 38 µM (inactive) | – |
| Cc1cccc(NC(=O)c2cc(-c3ccccc3)on2)n1 | > 38 µM (inactive) | – |
| Oc1ccc(CN2CCc3ccccc3C2)c2cccnc12 | – | -30.4% (inactive) |
| c1ccc(-c2nnc(-c3ccccn3)nc2Nc2nc3ccccc3s2)cc1 | – | 21.8% (inactive) |
| Cc1ccc(CNc2nc(-c3ccccn3)nnc2-c2ccccc2)cc1C | 6.44 µM | – |
| O=C(NCC1CCCCC1)c1cc(-c2ccccc2)on1 | – | 21.9% (inactive) |
| Cc1ccc(NC(=O)c2cc(-c3ccccc3)on2)cn1 | – | -0.441% (inactive) |
| c1ccc(-c2nnc(-c3ccccn3)nc2N2CCC(C3CCCCC3)C2)cc1 (configuration not stated) | – | -30.3% (inactive) |
| c1ccc(-c2nnc(Nc3nc(-c4ccccn4)nnc3-c3ccccc3)s2)cc1 | > 38 µM (inactive) | – |
| Cc1cccc(Nc2nc(-c3ccccn3)nnc2-c2ccccc2)n1 | 27.2 µM | – |
| N#CC1(c2ccccc2)CCN(Cc2ccc(O)c3ncccc23)CC1 | – | -19.9% (inactive) |
| Oc1ccc(CN2CCC3CCCCC3C2)c2cccnc12 (configuration not stated) | – | -51.1% (inactive) |
| OCC1CCN(Cc2ccc(O)c3ncccc23)CC1 | – | -24% (inactive) |
| CC1CN(Cc2ccc(O)c3ncccc23)CC(C)O1 (configuration not stated) | – | -40% (inactive) |
| Cc1cccc(CNc2nc(-c3ccccn3)nnc2-c2ccccc2)c1 | 8.97 µM | – |

| SMILES | AC40 [1] | activation [2] |
| --- | --- | --- |
| O=C(NCCCN1CCOCC1)c1cc(-c2ccccc2)on1 | 10.3 µM | – |
| O=C(Nc1nnc(-c2ccccc2)s1)c1cc(-c2ccccc2)on1 | – | 2.91% (inactive) |
| O=C(Nc1ncc(-c2ccccc2)o1)c1cc(-c2ccccc2)on1 | – | -19.3% (inactive) |
| CC(C)(C)OC(=O)N1CCN(Cc2ccc(O)c3ncccc23)CC1 | – | -18.7% (inactive) |
| CC(C)(C)c1ccc(CNc2nc(-c3ccccn3)nnc2-c2ccccc2)cc1 | 20.6 µM | – |
| OCCCNc1nc(-c2ccccn2)nnc1-c1ccccc1 | 23.9 µM | – |
| COc1ccccc1N1CCN(Cc2ccc(O)c3ncccc23)CC1 | – | -35.6% (inactive) |
| c1ccc(-c2cnc(Nc3nc(-c4ccccn4)nnc3-c3ccccc3)s2)cc1 | – | 1.03% (inactive) |
| Cc1ccc(CNC(=O)c2cc(-c3ccccc3)on2)cc1 | – | -26.7% (inactive) |
| C[C@@H](Nc1nc(-c2ccccn2)nnc1-c1ccccc1)C1CCCCC1 | 7.81 µM | – |
| C=CCNc1nc(-c2ccccn2)nnc1-c1ccccc1 | 26.5 µM | – |
| O=C(Nc1nc2ccccc2s1)c1cc(-c2ccccc2)on1 | – | 9.12% (inactive) |
| O=C(NCc1ccccc1)c1cc(-c2ccccc2)on1 | > 38 µM (inactive) | – |
| O=C(NCCCn1ccnc1)c1cc(-c2ccccc2)on1 | 4.5 µM | – |
| C[C@H](Nc1nc(-c2ccccn2)nnc1-c1ccccc1)C1CCCCC1 | 9.72 µM | – |
| COc1ccc(CNc2nc(-c3ccccn3)nnc2-c2ccccc2)cc1 | 9.43 µM | – |
| CN1CCN(C(=O)c2cc(-c3ccccc3)on2)CC1 | – | -32.3% (inactive) |
| c1ccc(-c2nnc(-c3ccccn3)nc2N2CCC(c3ccccc3)C2)cc1 (configuration not stated) | 18.7 µM | – |
| CC(C)(C)CCNC(=O)c1cc(-c2ccccc2)on1 | 8.89 µM | – |
| O=C(NCCCCO)c1cc(-c2ccccc2)on1 | 1.29 µM | – |
| c1ccc(-c2nnc(-c3ccccn3)nc2NCCN2CCOCC2)cc1 | 19.4 µM | – |
| CN1CCN(c2nc(-c3ccccn3)nnc2-c2ccccc2)CC1 | 25 µM | – |

| SMILES | AC40 [1] | activation [2] |
| --- | --- | --- |
| O=C(NC1Cc2ccccc2C1)c1cc(-c2ccccc2)on1 | > 38 µM (inactive) | – |
| C[C@@H](Nc1nc(-c2ccccn2)nnc1-c1ccccc1)c1ccccc1 | 8.05 µM | – |
| c1ccc(-c2nnc(-c3ccccn3)nc2NCCCN2CCOCC2)cc1 | 26.1 µM | – |
| O=C(Nc1cn2ccccc2n1)c1cc(-c2ccccc2)on1 | – | -9.98% (inactive) |
| Cn1c(-c2ccccc2)cnc1Nc1nc(-c2ccccn2)nnc1-c1ccccc1 | – | 11.2% (inactive) |
| c1ccc(-c2nnc(-c3ccccn3)nc2N2CCN(c3ccncc3)CC2)cc1 | 22.9 µM | – |
| c1ccc(-c2nnc(-c3ccccn3)nc2N2CCC(N3CCOCC3)CC2)cc1 | 21 µM | – |
| O=C(Nc1nc(-c2ccccc2)cs1)c1cc(-c2ccccc2)on1 | – | -4.82% (inactive) |
| O=C(c1cc(-c2ccccc2)on1)N1CCC(N2CCCC2)CC1 | – | -1.29% (inactive) |
| O=C(c1cc(-c2ccccc2)on1)N1CCC(N2CCOCC2)CC1 | – | -12.6% (inactive) |
| c1ccc(CNc2nc(-c3ccccn3)nnc2-c2ccccc2)cc1 | 9.31 µM | – |
| c1ccc(-c2nnc(-c3ccccn3)nc2NCCc2ccccn2)cc1 | 24.3 µM | – |
| c1ccc(-c2nnc(-c3ccccn3)nc2Nc2cnc3ccccc3n2)cc1 | 24.8 µM | – |
| Cc1cccc(CNC(=O)c2cc(-c3ccccc3)on2)c1 | – | -17.5% (inactive) |
| CN(C)c1nc(-c2ccccn2)nnc1-c1ccccc1 | 24.5 µM | – |
| O=C(c1cc(-c2ccccc2)on1)N1CCC(CO)CC1 | – | -15.4% (inactive) |
| O=C(NCCN1CCCCC1)c1cc(-c2ccccc2)on1 | – | 15.3% (inactive) |
| Oc1ccc(CNC2CCc3ccccc32)c2cccnc12 (configuration not stated) | – | -45.6% (inactive) |
| Cc1ccc(CNc2nc(-c3ccccn3)nnc2-c2ccccc2)cc1 | 11.4 µM | – |
| c1ccc(-c2nnc(-c3ccccn3)nc2NCC2CCOCC2)cc1 | – | 137% (inactive) |
| Cc1ccccc1CNc1nc(-c2ccccn2)nnc1-c1ccccc1 | 7.8 µM | – |
